The text below walks through data of ChEMBL document CHEMBL1131250 (J Med Chem, 1998).

The structures appear in SMILES notation. Bounds are passed on as bounds.

The subject of experiment [1] is Cavia porcellus. The experiment can be described thus: The compound (50umol/kg, sc) was tested for hypothermic response for 30 mins in Guinea pig. Format: functional. In outline:
(§1)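 Guinea pigs dosed subcutaneously. Body temperature change read at 30 and 60 min after dosing. Response given as the difference in °C from vehicle-treated controls, as mean ± SEM, n = 4-5 per group. Significance tested against vehicle.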

Experiment [2] addresses T1, D(4) dopamine receptor (Homo sapiens, UniProt P21917).
T1 sequence (P21917 whole entry): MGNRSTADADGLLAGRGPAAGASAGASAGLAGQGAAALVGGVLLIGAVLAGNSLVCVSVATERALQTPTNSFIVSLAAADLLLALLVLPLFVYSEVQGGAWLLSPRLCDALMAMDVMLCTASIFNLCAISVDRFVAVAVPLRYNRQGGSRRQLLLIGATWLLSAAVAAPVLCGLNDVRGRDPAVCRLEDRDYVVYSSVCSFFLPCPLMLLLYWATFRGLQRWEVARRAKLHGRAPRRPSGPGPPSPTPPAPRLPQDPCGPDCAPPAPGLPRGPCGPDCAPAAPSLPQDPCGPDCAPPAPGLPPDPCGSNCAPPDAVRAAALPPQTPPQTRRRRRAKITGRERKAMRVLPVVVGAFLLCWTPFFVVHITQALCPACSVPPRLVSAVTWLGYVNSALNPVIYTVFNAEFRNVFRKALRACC
The experiment can be described thus: The compound was tested for CNS binding affinity towards Dopamine receptor D4 from cloned Human membranes; Inactive.

Experiment [3] concerns the target 5-hydroxytryptamine receptor 1B (Gorilla gorilla, UniProt Q9N2B7). The experiment can be described thus: The compound was tested for CNS binding affinity towards 5-hydroxytryptamine 1B receptor from cloned gorilla membranes expressed in cultured HEK 293 cells. Format: cell-based, HEK293.
Experiment [4] deals with Cavia porcellus. Kind of experiment: The compound (50umol/kg, sc) was tested for hypothermic response for 60 mins and in Guinea pig. Format: functional. In outline:
as §1

Experiment [5] addresses T2, 5-hydroxytryptamine receptor 1A (Homo sapiens, UniProt P08908).
T2 sequence (P08908 whole entry): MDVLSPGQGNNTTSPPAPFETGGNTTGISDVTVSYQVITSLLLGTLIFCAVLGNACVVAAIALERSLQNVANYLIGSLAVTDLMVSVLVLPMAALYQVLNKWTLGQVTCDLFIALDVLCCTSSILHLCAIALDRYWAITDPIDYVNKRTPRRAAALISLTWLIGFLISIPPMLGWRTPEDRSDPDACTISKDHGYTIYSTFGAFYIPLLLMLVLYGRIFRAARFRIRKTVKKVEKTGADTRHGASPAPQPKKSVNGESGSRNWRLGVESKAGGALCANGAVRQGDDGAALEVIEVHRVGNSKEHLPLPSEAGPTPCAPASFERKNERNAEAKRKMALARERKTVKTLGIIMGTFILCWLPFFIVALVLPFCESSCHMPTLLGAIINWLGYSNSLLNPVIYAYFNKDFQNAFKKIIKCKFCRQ
The experiment can be described thus: The compound was tested for CNS binding affinity towards 5-hydroxytryptamine 1A receptor from cloned Human membranes. In outline:
(§2)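 Radioligand binding on membranes from cloned human receptors (5-HT1A, 5-HT2A, D2, D4). Ki values reported.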

In experiment [6] the target is T3, D(2) dopamine receptor (Homo sapiens, UniProt P14416). Kind of experiment: The compound was tested for CNS binding affinity towards Dopamine receptor D2 from cloned Human membranes. A digest of the protocol:
as §2

Experiment [7] deals with T3, D(2) dopamine receptor. The experiment can be described thus: The compound was tested for CNS binding affinity towards Dopamine receptor D2 from cloned Human membranes. A digest of the protocol:
as §2

In experiment [8] the target is T1, D(4) dopamine receptor. The experiment can be described thus: The compound was tested for CNS binding affinity towards Dopamine receptor D4 from cloned Human membranes. In outline:
as §2

In experiment [9] the target is T2, 5-hydroxytryptamine receptor 1A. The experiment can be described thus: The compound was tested for CNS binding affinity towards 5-hydroxytryptamine 1A receptor from cloned Human membranes. In outline: as §2
Experiment [10] concerns the target T4, 5-hydroxytryptamine receptor 2A (Homo sapiens, UniProt P28223). Kind of experiment: The compound was tested for CNS binding affinity towards 5-hydroxytryptamine 2A receptor from cloned Human membranes.
Experiment [11] deals with T1, D(4) dopamine receptor. Kind of experiment: The compound was tested for CNS binding affinity towards Dopamine receptor D4 from cloned Human membranes. In outline:
as §2

Experiment [12] concerns the target T4, 5-hydroxytryptamine receptor 2A. Kind of experiment: The compound was tested for CNS binding affinity towards 5-hydroxytryptamine 2A receptor from cloned Human membranes. A digest of the protocol:
as §2

Experiment [13] has as its system Cavia porcellus. The experiment can be described thus: The compound (25umol/kg, sc) was tested for hypothermic response for 60 mins in Guinea pig. Format: functional. In outline: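 Guinea pigs received compound subcutaneously (doses 25–100 μmol/kg across groups), and body temperature change was read at 30 and 60 min after dosing. The hypothermic response is the difference in °C from vehicle-treated controls, reported as mean ± SEM (n = 4–5), with significance tested against vehicle.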

Experiment [14] has as its system Cavia porcellus. The experiment can be described thus: The compound (25umol/kg, sc) was tested for hypothermic response for 30 mins in Guinea pig. Format: functional. A digest of the protocol:
as §1

The subject of experiment [15] is Cavia porcellus. The experiment can be described thus: The compound (25umol/kg, sc) was tested for hypothermic response for 60 mins and in Guinea pig. Format: functional. A digest of the protocol:
as §1

Experiment [16] has as its system Cavia porcellus. Kind of experiment: The compound (100umol/kg, sc) was tested for hypothermic response for 30 mins in Guinea pig. Format: functional. In outline:
as §1

For experiment [17], the system named is Cavia porcellus. Kind of experiment: The compound (100umol/kg, sc) was tested for hypothermic response for 60 mins and in Guinea pig. Format: functional. In outline:
as §1

T4 sequence (P28223 whole entry): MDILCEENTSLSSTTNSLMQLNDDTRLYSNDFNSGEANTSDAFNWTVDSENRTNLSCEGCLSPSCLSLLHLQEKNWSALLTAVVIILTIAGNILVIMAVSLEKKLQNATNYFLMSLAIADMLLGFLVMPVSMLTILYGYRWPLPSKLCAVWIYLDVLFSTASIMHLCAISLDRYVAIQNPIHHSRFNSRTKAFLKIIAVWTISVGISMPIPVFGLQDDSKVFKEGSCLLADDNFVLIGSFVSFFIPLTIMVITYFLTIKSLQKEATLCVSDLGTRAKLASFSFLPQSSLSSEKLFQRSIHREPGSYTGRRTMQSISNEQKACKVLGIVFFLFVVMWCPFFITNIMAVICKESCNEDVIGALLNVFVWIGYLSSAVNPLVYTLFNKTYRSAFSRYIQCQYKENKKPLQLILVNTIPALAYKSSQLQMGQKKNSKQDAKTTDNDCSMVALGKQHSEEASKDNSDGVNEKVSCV
T3 sequence (P14416 whole entry): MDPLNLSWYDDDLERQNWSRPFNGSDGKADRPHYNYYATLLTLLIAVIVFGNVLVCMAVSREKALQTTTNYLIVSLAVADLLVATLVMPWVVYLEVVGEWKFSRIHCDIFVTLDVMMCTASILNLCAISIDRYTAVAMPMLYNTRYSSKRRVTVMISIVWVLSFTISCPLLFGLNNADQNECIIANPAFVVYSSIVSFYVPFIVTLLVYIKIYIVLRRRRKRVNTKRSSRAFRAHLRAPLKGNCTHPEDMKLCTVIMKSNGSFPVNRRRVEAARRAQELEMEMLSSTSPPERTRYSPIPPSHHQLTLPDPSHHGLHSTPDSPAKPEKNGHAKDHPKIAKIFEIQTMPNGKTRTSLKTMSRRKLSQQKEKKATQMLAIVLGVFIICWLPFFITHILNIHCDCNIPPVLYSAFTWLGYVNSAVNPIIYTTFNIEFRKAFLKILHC
Sequence of 5-hydroxytryptamine receptor 1B (Q9N2B7 whole entry): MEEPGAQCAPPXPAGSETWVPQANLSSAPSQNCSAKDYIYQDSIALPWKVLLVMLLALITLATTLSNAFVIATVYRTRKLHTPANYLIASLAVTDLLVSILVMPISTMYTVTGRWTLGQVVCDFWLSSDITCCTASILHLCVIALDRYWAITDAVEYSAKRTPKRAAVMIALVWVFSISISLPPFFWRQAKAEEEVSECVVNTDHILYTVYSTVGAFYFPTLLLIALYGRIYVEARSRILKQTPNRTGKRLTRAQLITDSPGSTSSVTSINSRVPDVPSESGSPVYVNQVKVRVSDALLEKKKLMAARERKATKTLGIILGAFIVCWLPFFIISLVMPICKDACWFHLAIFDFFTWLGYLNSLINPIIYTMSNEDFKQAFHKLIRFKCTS

Regarding `COc1ccc(N2CCN(CC[C@@H]3OCCc4cc(C(N)=O)ccc43)CC2)cc1`, the Hypothermic effect in [1] was -1.42 °C; in experiment [4], -1.14 °C. Moreover, the Ki result was “Not Active” in experiment [2], 3.02 µM in [3], 0.967 µM in [5] and 0.325 µM in experiment [6].

As to `COc1ccc(N2CCN(CCC3OCCc4cc(C(N)=O)ccc43)CC2)cc1` (configuration not stated), the inhibition constant Ki in experiment [7] was 0.348 µM; in experiment [3], 5.86 µM; in experiment [8], 1.05 µM; in experiment [9], 2.46 µM.

Regarding `COc1ccc(N2CCN(CC[C@H]3OCCc4cc(C(N)=O)ccc43)CC2)cc1`, the Ki is 26 µM in experiment [3], greater than 3.36 µM in [5] and 0.386 µM in experiment [6].

On to `COc1ccc(N2CCN(CCC3OCCc4ccccc43)CC2)cc1` (configuration not stated), for which the Ki amounted to 0.076 µM in experiment [10]; 7.24 µM in experiment [3]; 0.899 µM in experiment [5]; 0.0024 µM in experiment [11]; 1.43 µM in [6].

For `CNC(=O)c1ccc2c(c1)CCO[C@@H]2CCN1CCN(c2ccc(OC)cc2)CC1`, the Ki result was “Not Active” in [2]; 150 µM in experiment [3]; 0.586 µM in experiment [12]; greater than 3.36 µM in experiment [5]; 0.158 µM in [6].

As for `CNS(=O)(=O)Cc1ccc2[nH]cc(CCN(C)C)c2c1`, the Hypothermic effect in [13] is reported as -0.14. Also, the values for the Ki result in experiment [2] and in experiment [6] were “Not Active” and greater than 0.218 µM, respectively.

Consider `CNC(=O)c1ccc2c(c1)CCO[C@H]2CCN1CCN(c2ccc(OC)cc2)CC1`, for which the Hypothermic effect in experiment [1] was -1.84 °C; in experiment [14], -0.8 °C; in experiment [15], -0.54 °C; in [16], -1.38 °C; in [4], -2.34 °C; in [17], -1.52 °C. Also, the Ki in experiment [10] is 0.168 µM; in experiment [3], 5.78 µM; in experiment [5] it was 1.09 µM; in experiment [11], greater than 3.7 µM; in [6] it was 0.241 µM.

What is called Ki is the dissociation constant of the complex between target and ligand, obtained from inhibition or displacement.
